Data reported in ChEMBL document CHEMBL4371044, “Celastrol Promotes Weight Loss in Diet-Induced Obesity by Inhibiting the Protein Tyrosine Phosphatases PTP1B and TCPTP in the Hypothalamus” (J Med Chem, 2018).
The source made the active and inactive calls. The rule behind the calls is not given here.

Assays:
[1] = molecular target: T1, Receptor-type tyrosine-protein phosphatase eta (Homo sapiens, UniProt Q12913); test: Inhibition of human PTPRJ (1019 to 1311 residues) expressed in Escherichia coli strain BL21(DE3) using DiFMUP as substrate preincubated for 10 mins followed by substrate addition and measured after 10 mins by fluorescence assay
T1 sequence (Q12913 whole entry): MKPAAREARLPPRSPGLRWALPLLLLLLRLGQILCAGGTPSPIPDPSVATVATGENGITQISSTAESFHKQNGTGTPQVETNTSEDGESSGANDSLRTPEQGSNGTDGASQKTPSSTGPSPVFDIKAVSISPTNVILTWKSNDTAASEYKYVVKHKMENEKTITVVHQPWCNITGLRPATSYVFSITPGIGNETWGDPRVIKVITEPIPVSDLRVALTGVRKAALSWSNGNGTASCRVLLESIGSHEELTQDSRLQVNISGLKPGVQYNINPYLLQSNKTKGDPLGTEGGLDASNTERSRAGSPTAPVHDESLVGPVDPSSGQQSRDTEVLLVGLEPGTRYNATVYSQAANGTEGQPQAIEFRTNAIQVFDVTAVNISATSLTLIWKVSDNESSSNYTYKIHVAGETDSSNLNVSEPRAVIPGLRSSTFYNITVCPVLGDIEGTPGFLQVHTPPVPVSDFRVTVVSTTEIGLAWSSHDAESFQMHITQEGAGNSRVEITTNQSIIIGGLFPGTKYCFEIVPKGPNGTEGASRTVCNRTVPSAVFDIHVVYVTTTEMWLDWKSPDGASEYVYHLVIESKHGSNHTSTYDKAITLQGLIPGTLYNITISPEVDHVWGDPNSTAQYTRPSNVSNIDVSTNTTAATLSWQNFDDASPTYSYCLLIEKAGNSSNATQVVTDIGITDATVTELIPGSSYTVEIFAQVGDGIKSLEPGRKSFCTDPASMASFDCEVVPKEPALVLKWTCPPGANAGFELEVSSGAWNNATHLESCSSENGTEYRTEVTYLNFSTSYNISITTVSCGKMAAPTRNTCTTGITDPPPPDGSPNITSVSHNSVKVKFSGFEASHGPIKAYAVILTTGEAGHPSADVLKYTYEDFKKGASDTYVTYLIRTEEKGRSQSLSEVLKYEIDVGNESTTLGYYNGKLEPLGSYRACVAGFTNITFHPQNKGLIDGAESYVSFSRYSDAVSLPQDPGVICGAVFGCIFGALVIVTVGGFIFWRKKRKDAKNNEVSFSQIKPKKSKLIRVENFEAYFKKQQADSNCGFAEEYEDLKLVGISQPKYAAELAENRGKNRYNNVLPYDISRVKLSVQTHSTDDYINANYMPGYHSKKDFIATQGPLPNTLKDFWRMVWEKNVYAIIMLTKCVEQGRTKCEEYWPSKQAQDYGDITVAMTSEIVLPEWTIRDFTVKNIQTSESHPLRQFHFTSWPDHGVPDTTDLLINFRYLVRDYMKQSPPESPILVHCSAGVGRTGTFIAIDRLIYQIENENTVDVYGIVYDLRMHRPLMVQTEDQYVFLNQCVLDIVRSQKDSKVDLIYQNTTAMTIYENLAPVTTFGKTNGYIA
How it was run: (§1)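 Selectivity panel on enzymes expressed in E. coli BL21(DE3), purified by nickel affinity then size exclusion. DiFMUP fluorescence assay run as for PTP1B/TCPTP, with per-enzyme conditions in a supplementary table; nonlinear regression for IC50; three independent experiments.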

Mus musculus [2] = test: Antiobesity activity in high fat diet-induced obese Ptpn1fl/fl/Ptpn2fl/fl null C57BL/6 mouse assessed as reduction in body weight at 100 ug/kg, ip for 10 consecutive days; type: functional, organism-based
How it was run: (§2)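 Male Ptpn1fl/fl, Ptpn2fl/fl or double-floxed mice: chow 8 weeks, then high-fat diet (45% energy from fat) 12 weeks. Bilateral intra-ARC stereotaxic injection of rAAV-CMV-Cre-GFP or rAAV-CMV-GFP, 100 nL/side. After 2 weeks recovery, vehicle or 100 μg/kg ip daily at 6 pm for 10 days; body weight tracked; two-way repeated-measures ANOVA with Tukey test; means ± SEM.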

Mus musculus [3] = test: Antiobesity activity in high fat diet-induced obese Ptpn1fl/fl null C57BL/6 mouse treated with rAAV-CMV-Cre-GFP for deletion of PTP1B assessed as reduction in body weight at 100 ug/kg, ip for 10 consecutive days; type: functional, organism-based; how it was run: as §2
[4] = molecular target: Tyrosine-protein phosphatase non-receptor type 6 (Homo sapiens, UniProt P29350); test: Inhibition of human SHP1 (245 to 521 residues) expressed in Escherichia coli strain BL21(DE3) using DiFMUP as substrate preincubated for 10 mins followed by substrate addition and measured after 10 mins by fluorescence assay; how it was run: as §1
[5] = molecular target: T2, Tyrosine-protein phosphatase non-receptor type 1 (Homo sapiens) (UniProt P18031); test: Non competitive inhibition of human N-terminal His6-tagged PTP1B catalytic domain (1 to 393 residues) expressed in Escherichia coli strain Rosetta2 (DE3) using DiFMUP as substrate preincubated for 10 mins followed by substrate addition and measured after 10 mins by Michaelis-Menten plot analysis
T2 sequence (whole entry): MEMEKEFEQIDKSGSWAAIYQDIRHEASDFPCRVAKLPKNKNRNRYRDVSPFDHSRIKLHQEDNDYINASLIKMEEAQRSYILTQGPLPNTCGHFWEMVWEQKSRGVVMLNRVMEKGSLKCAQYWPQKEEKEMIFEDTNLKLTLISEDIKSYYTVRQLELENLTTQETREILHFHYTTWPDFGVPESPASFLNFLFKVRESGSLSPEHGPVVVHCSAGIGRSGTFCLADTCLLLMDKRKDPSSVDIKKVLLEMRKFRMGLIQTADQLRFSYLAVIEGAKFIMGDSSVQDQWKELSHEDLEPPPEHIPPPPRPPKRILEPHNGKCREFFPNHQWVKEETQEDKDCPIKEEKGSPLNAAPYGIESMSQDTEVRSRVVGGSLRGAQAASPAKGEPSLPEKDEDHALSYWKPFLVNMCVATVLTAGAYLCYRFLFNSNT

[6] = molecular target: T3, Tyrosine-protein phosphatase non-receptor type 2 (Homo sapiens) (UniProt P17706); test: Inhibition of human N-terminal His6-tagged TCPTP catalytic domain (1 to 296 residues) expressed in Escherichia coli strain Rosetta2 (DE3) up to 500 uM using pNPP as substrate preincubated for 10 mins followed by substrate addition and measured after 10 mins by […]
T3 sequence (whole entry): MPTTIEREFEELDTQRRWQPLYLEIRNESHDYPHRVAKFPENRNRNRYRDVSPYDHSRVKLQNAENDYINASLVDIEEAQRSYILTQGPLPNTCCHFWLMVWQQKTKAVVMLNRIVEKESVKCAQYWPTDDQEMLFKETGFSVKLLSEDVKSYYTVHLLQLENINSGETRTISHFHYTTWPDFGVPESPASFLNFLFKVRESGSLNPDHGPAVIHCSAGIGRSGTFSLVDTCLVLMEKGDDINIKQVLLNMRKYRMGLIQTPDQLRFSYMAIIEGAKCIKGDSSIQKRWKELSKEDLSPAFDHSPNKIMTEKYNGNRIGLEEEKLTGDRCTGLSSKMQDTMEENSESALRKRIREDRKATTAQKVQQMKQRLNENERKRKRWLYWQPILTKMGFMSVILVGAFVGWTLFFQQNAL

Tyrosine-protein phosphatase non-receptor type 6, sequence (P29350 whole entry, the tested form may be a part): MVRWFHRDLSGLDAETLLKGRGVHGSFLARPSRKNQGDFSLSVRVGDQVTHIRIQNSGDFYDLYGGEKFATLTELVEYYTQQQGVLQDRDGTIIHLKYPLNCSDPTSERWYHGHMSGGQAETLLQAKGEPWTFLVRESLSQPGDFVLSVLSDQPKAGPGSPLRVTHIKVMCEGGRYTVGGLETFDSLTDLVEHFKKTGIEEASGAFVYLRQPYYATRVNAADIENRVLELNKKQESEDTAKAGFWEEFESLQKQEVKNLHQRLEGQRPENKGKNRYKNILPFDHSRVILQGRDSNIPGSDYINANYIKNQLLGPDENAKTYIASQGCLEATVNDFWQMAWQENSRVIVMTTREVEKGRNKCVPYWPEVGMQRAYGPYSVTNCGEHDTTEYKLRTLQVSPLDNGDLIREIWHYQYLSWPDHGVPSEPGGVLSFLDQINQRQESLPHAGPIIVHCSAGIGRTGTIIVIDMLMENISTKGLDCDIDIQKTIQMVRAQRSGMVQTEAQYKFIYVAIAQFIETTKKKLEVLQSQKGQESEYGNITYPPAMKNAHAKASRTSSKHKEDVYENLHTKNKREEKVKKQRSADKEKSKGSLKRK

## CC1=C(O)C(=O)C=C2C1=CC=C1[C@@]2(C)CC[C@@]2(C)[C@@H]3C[C@](C)(C(=O)O)CC[C@]3(C)CC[C@]12C [CELASTROL]
[1]
  IC50: 111 µM
Mus musculus [2]
  Activity: Active
Mus musculus [3]
  Activity: inactive
[4]
  IC50: 3.1 µM
[5]
  inhibition: Active
[6]
  inhibition: Active
